Assay results taken from ChEMBL document CHEMBL3734675, “Synthesis, antimycobacterial and antibacterial activity of fluoroquinolone derivatives containing an 3-alkoxyimino-4-(cyclopropylanimo)methylpyrrolidine moiety” (2015).
Converted amounts (≈) assume the structure as drawn.

Legend:
Assay type in all cases: functional
Escherichia coli [1] = assay: Antibacterial activity against Escherichia coli ATCC 25922 after 18 to 24 hrs by two-fold serial dilution method
In short: (§1)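 Twofold serial dilution in agar media against Gram-positive and Gram-negative strains. Plates incubated at 35 °C for 18–24 h. MIC read as the lowest compound concentration giving complete inhibition of bacterial growth.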

Escherichia coli [2] = assay: Antibacterial activity against extended-spectrum beta-lactamase producing Escherichia coli 14-1 after 18 to 24 hrs by two-fold serial dilution method; in short: as §1
Escherichia coli [3] = assay: Antibacterial activity against extended-spectrum beta-lactamase producing Escherichia coli 14-2 after 18 to 24 hrs by two-fold serial dilution method; in short: as §1
Escherichia coli [4] = assay: Antibacterial activity against Escherichia coli 14-1 after 18 to 24 hrs by two-fold serial dilution method; in short: as §1
Escherichia coli [5] = assay: Antibacterial activity against Escherichia coli 14-2 after 18 to 24 hrs by two-fold serial dilution method; in short: as §1
Klebsiella pneumoniae [6] = assay: Antibacterial activity against extended-spectrum beta-lactamase producing Klebsiella pneumoniae 14-17 after 18 to 24 hrs by two-fold serial dilution method; in short: as §1
Klebsiella pneumoniae [7] = assay: Antibacterial activity against extended-spectrum beta-lactamase producing Klebsiella pneumoniae 14-18 after 18 to 24 hrs by two-fold serial dilution method; in short: as §1
Klebsiella pneumoniae [8] = assay: Antibacterial activity against extended-spectrum beta-lactamase producing Klebsiella pneumoniae 14-19 after 18 to 24 hrs by two-fold serial dilution method; in short: as §1
Klebsiella pneumoniae [9] = assay: Antibacterial activity against Klebsiella pneumoniae 14-1 after 18 to 24 hrs by two-fold serial dilution method; in short: as §1
Klebsiella pneumoniae [10] = assay: Antibacterial activity against Klebsiella pneumoniae 14-2 after 18 to 24 hrs by two-fold serial dilution method; in short: as §1
Klebsiella pneumoniae [11] = assay: Antibacterial activity against Klebsiella pneumoniae 14-3 after 18 to 24 hrs by two-fold serial dilution method; in short: as §1
Klebsiella pneumoniae [12] = assay: Antibacterial activity against Klebsiella pneumoniae 14-4 after 18 to 24 hrs by two-fold serial dilution method; in short: as §1
Pseudomonas aeruginosa [13] = assay: Antibacterial activity against Pseudomonas aeruginosa ATCC 27853 after 18 to 24 hrs by two-fold serial dilution method; in short: as §1
Pseudomonas aeruginosa [14] = assay: Antibacterial activity against Pseudomonas aeruginosa 14-9 after 18 to 24 hrs by two-fold serial dilution method; in short: as §1
Pseudomonas aeruginosa [15] = assay: Antibacterial activity against Pseudomonas aeruginosa 14-14 after 18 to 24 hrs by two-fold serial dilution method; in short: as §1
Pseudomonas aeruginosa [16] = assay: Antibacterial activity against Pseudomonas aeruginosa 14-15 after 18 to 24 hrs by two-fold serial dilution method; in short: as §1
Pseudomonas aeruginosa [17] = assay: Antibacterial activity against Pseudomonas aeruginosa 14-16 after 18 to 24 hrs by two-fold serial dilution method; in short: as §1
Staphylococcus aureus [18] = assay: Antibacterial activity against Staphylococcus aureus CMCC 26003 after 18 to 24 hrs by two-fold serial dilution method; in short: as §1
Staphylococcus aureus [19] = assay: Antibacterial activity against methicillin-sensitive Staphylococcus aureus 14-1 after 18 to 24 hrs by two-fold serial dilution method; in short: as §1
Staphylococcus aureus [20] = assay: Antibacterial activity against methicillin-sensitive Staphylococcus aureus 14-3 after 18 to 24 hrs by two-fold serial dilution method; in short: as §1
Staphylococcus aureus [21] = assay: Antibacterial activity against methicillin-sensitive Staphylococcus aureus 14-4 after 18 to 24 hrs by two-fold serial dilution method; in short: as §1
Staphylococcus aureus [22] = assay: Antibacterial activity against methicillin-resistant Staphylococcus aureus 14-4 after 18 to 24 hrs by two-fold serial dilution method
In short: (§2)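 Agar media, standard twofold serial dilution. MIC is the lowest concentration giving complete inhibition of bacterial growth after incubation at 35 °C for 18–24 h. Ciprofloxacin and levofloxacin were run as comparators.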

Staphylococcus aureus [23] = assay: Antibacterial activity against methicillin-resistant Staphylococcus aureus 14-5 after 18 to 24 hrs by two-fold serial dilution method; in short: as §2
[24] = system: Staphylococcus epidermidis; assay: Antibacterial activity against methicillin-sensitive Staphylococcus epidermidis 14-2 after 18 to 24 hrs by two-fold serial dilution method; in short: as §1
[25] = system: Staphylococcus epidermidis; assay: Antibacterial activity against methicillin-resistant Staphylococcus epidermidis 14-21 after 18 to 24 hrs by two-fold serial dilution method; in short: as §2
[26] = system: Staphylococcus epidermidis; assay: Antibacterial activity against methicillin-resistant Staphylococcus epidermidis 14-22 after 18 to 24 hrs by two-fold serial dilution method; in short: as §2
[27] = system: Staphylococcus epidermidis; assay: Antibacterial activity against methicillin-resistant Staphylococcus epidermidis 14-37 after 18 to 24 hrs by two-fold serial dilution method; in short: as §2
[28] = system: Staphylococcus epidermidis; assay: Antibacterial activity against methicillin-resistant Staphylococcus epidermidis 14-39 after 18 to 24 hrs by two-fold serial dilution method; in short: as §2
Streptococcus pneumoniae = assay: Antibacterial activity against methicillin-resistant Streptococcus pneumoniae ATCC 19615 after 18 to 24 hrs by two-fold serial dilution method; in short: as §2
Enterococcus faecium [29] = assay: Antibacterial activity against Enterococcus faecium 14-2 after 18 to 24 hrs by two-fold serial dilution method; in short: as §1
Enterococcus faecium [30] = assay: Antibacterial activity against Enterococcus faecium 14-5 after 18 to 24 hrs by two-fold serial dilution method; in short: as §1
Enterococcus faecium [31] = assay: Antibacterial activity against Enterococcus faecium 14-6 after 18 to 24 hrs by two-fold serial dilution method; in short: as §1
Enterococcus faecalis [32] = assay: Antibacterial activity against Enterococcus faecalis 14-1 after 18 to 24 hrs by two-fold serial dilution method; in short: as §1
Enterococcus faecalis [33] = assay: Antibacterial activity against Enterococcus faecalis 14-2 after 18 to 24 hrs by two-fold serial dilution method; in short: as §1
[34] = system: Mycobacterium tuberculosis; assay: Antimycobacterial activity against Mycobacterium tuberculosis H37Rv ATCC 27294 incubated for 7 days by microplate Alamar Blue assay; settings: H37Rv ATCC 27294, 168 h
In short: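 Fluorescence read-out. MIC is the lowest concentration that reduces fluorescence by at least 90% relative to the mean of replicate bacterium-only controls. Isoniazid and rifampicin were included as reference drugs.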

| SMILES | MIC (Escherichia coli [1]) [µg/mL] | MIC (Escherichia coli [2]) [µg/mL] | MIC (Escherichia coli [3]) [µg/mL] | MIC (Escherichia coli [4]) [µg/mL] | MIC (Escherichia coli [5]) [µg/mL] | MIC (Klebsiella pneumoniae [6]) [µg/mL] | MIC (Klebsiella pneumoniae [7]) [µg/mL] | MIC (Klebsiella pneumoniae [8]) [µg/mL] | MIC (Klebsiella pneumoniae [9]) [µg/mL] | MIC (Klebsiella pneumoniae [10]) [µg/mL] | MIC (Klebsiella pneumoniae [11]) [µg/mL] | MIC (Klebsiella pneumoniae [12]) [µg/mL] | MIC (Pseudomonas aeruginosa [13]) [µg/mL] | MIC (Pseudomonas aeruginosa [14]) [µg/mL] | MIC (Pseudomonas aeruginosa [15]) [µg/mL] | MIC (Pseudomonas aeruginosa [16]) [µg/mL] | MIC (Pseudomonas aeruginosa [17]) [µg/mL] | MIC (Staphylococcus aureus [18]) [µg/mL] | MIC (Staphylococcus aureus [19]) [µg/mL] | MIC (Staphylococcus aureus [20]) [µg/mL] | other results |
| --- | --- | --- | --- | --- | --- | --- | --- | --- | --- | --- | --- | --- | --- | --- | --- | --- | --- | --- | --- | --- | --- |
| CCO/N=C1/CN(c2c(F)cc3c(=O)c(C(=O)O)cn([C@@H]4C[C@@H]4F)c3c2OC)CC1CNC1CC1 (some centres undefined) | 2 (≈ 4.08 µM) | 4 (≈ 8.15 µM) | > 32 | > 32 | > 32 | 32 (≈ 65.2 µM) | 32 (≈ 65.2 µM) | > 32 | > 32 | > 32 | > 32 | > 32 | 16 (≈ 32.6 µM) | 32 (≈ 65.2 µM) | 32 (≈ 65.2 µM) | 32 (≈ 65.2 µM) | 32 (≈ 65.2 µM) | 0.06 (≈ 0.122 µM) | 8 (≈ 16.3 µM) | 0.03 (≈ 0.0612 µM) | MIC (Staphylococcus aureus [21]): 0.06 µg/mL (≈ 0.122 µM); MIC (Staphylococcus aureus [22]): 8 µg/mL (≈ 16.3 µM); MIC (Staphylococcus aureus [23]): 16 µg/mL (≈ 32.6 µM); MIC [24]: 16 µg/mL (≈ 32.6 µM); MIC [25]: 8 µg/mL (≈ 16.3 µM); MIC [26]: 8 µg/mL (≈ 16.3 µM); MIC [27]: 8 µg/mL (≈ 16.3 µM); MIC [28]: 4 µg/mL (≈ 8.15 µM); MIC (Streptococcus pneumoniae): 0.25 µg/mL (≈ 0.51 µM); MIC (Enterococcus faecium [29]): 8 µg/mL (≈ 16.3 µM); MIC (Enterococcus faecium [30]): 4 µg/mL (≈ 8.15 µM); MIC (Enterococcus faecium [31]): 16 µg/mL (≈ 32.6 µM); MIC (Enterococcus faecalis [32]): 32 µg/mL (≈ 65.2 µM); MIC (Enterococcus faecalis [33]): 2 µg/mL (≈ 4.08 µM) |
| CCO/N=C1/CN(c2nc3c(cc2F)c(=O)c(C(=O)O)cn3C2CC2)CC1(C)CNC1CC1 (centres undefined) | 1 (≈ 2.19 µM) | 32 (≈ 69.9 µM) | > 128 | > 128 | > 128 | 64 (≈ 140 µM) | 64 (≈ 140 µM) | 64 (≈ 140 µM) | 64 (≈ 140 µM) | 64 (≈ 140 µM) | 128 (≈ 280 µM) | > 128 | 32 (≈ 69.9 µM) | 32 (≈ 69.9 µM) | 128 (≈ 280 µM) | 64 (≈ 140 µM) | 32 (≈ 69.9 µM) | < 0.008 | 0.25 (≈ 0.546 µM) | 0.5 (≈ 1.09 µM) | MIC90 [34]: < 0.25 µg/mL; MIC (Staphylococcus aureus [21]): 0.25 µg/mL (≈ 0.546 µM); MIC (Staphylococcus aureus [22]): 4 µg/mL (≈ 8.74 µM); MIC (Staphylococcus aureus [23]): 4 µg/mL (≈ 8.74 µM); MIC [24]: 8 µg/mL (≈ 17.5 µM); MIC [25]: 4 µg/mL (≈ 8.74 µM); MIC [26]: 4 µg/mL (≈ 8.74 µM); MIC [27]: 2 µg/mL (≈ 4.37 µM); MIC [28]: 4 µg/mL (≈ 8.74 µM); MIC (Streptococcus pneumoniae): 0.25 µg/mL (≈ 0.546 µM); MIC (Enterococcus faecium [29]): 4 µg/mL (≈ 8.74 µM); MIC (Enterococcus faecium [30]): 8 µg/mL (≈ 17.5 µM); MIC (Enterococcus faecium [31]): 4 µg/mL (≈ 8.74 µM); MIC (Enterococcus faecalis [32]): 16 µg/mL (≈ 35 µM); MIC (Enterococcus faecalis [33]): 0.125 µg/mL (≈ 0.273 µM) |
